From ChEMBL document CHEMBL1142981, “Identification and synthesis of a novel selective partial PPARdelta agonist with full efficacy on lipid metabolism in vitro and in vivo” (J Med Chem, 2007)
Calls of active or inactive are those of the source. The rule behind the calls is not given here.

Columns and labels:
Mus musculus [1] = test: Decrease in HbA1c level in human ApoB100/CETP transgenic mouse at 20 mg/kg, po after 6 weeks relative to control; type: functional; parameters: scale not given: the % may be the effect or the level left
[2] = target: T1, Peroxisome proliferator-activated receptor delta (Mus musculus) (UniProt P35396); test: (§1) Agonist activity at mouse PPAR delta expressed in HEK293 cells by PPAR-GAL4 transactivation assay; type: functional, cell-based
T1 sequence (whole entry): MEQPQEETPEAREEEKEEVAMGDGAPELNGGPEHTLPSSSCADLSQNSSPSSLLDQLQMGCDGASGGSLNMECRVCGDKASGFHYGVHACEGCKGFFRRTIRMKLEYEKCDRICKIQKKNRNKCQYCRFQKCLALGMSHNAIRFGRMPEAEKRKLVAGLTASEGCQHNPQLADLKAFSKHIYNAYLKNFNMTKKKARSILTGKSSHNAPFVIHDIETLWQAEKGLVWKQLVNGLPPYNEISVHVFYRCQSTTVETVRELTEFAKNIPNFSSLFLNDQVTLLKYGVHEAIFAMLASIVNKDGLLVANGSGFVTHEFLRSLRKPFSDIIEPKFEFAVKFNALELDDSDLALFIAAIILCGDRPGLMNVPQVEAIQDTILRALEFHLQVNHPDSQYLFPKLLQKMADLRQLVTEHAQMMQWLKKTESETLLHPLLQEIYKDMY

[3] = target: T2, Peroxisome proliferator-activated receptor delta (Mus musculus, UniProt P35396); test: as §1; type: functional, cell-based
T2 sequence (P35396 whole entry): T1 sequence (whole entry)

Mus musculus [4] = test: Decrease in total cholesterol level in human ApoB100/CETP transgenic mouse at 5 mg/kg, po after 6 weeks relative to control; type: functional; parameters: scale not given: the % may be the effect or the level left
Mus musculus [5] = test: Decrease in glucose level in human ApoB100/CETP transgenic mouse at 5 mg/kg, po after 6 weeks relative to control; type: functional; parameters: scale not given: the % may be the effect or the level left
Mus musculus [6] = test: Decrease in total cholesterol level in human ApoB100/CETP transgenic mouse at 10 mg/kg, po after 6 weeks relative to control; type: functional; parameters: scale not given: the % may be the effect or the level left
Mus musculus [7] = test: Decrease in triglycerides level in human ApoB100/CETP transgenic mouse at 5 mg/kg, po after 6 weeks relative to control; type: functional; parameters: scale not given: the % may be the effect or the level left
L6 [8] = test: Effect on increase in fatty acid oxidation in rat L6 cells relative to GW-501516; type: functional; parameters: concentration or dose not given beside the values
In short: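 Rat L6 myoblasts differentiated 5 days in 2% serum, then treated 42 h with compound (refreshed at 24 h), followed by 6 h with 0.4 mM palmitate containing [9,10-3H]-palmitic acid on 2% fatty-acid-free BSA. Stopped with 10% TCA; released 3H-H2O collected by overnight equilibration at 50 °C and counted.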

Mus musculus [9] = test: Decrease in glucose level in human ApoB100/CETP transgenic mouse at 10 mg/kg, po after 6 weeks relative to control; type: functional; parameters: scale not given: the % may be the effect or the level left
Mus musculus [10] = test: Decrease in total ketone bodies level in human ApoB100/CETP transgenic mouse at 10 mg/kg, po after 6 weeks relative to control; type: functional; parameters: scale not given: the % may be the effect or the level left
Mus musculus [11] = test: Increase in HDL level in human ApoB100/CETP transgenic mouse at 20 mg/kg, po after 6 weeks relative to control; type: functional
[12] = Plasma Cmax in Sprague-Dawley rat at 2.06 mg/kg, po; type: ADME, organism-based; parameters: dose 2.06 mg/kg, route oral
In short: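 Male SD rats received a single p.o. or i.v. dose (n = 8 per route) in 5% ethanol, 10% HPCD and phosphate buffer, pH 7.5-8.0. At 5, 15, 30, 60, 90, 120, 240 and 360 min one rat was sacrificed per time point. EDTA plasma was assayed by high turbulence LC-MS/MS. Cmax and bioavailability were taken from oral dosing; volume of distribution is at steady state.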

Mus musculus [13] = test: Decrease in total ketone bodies level in human ApoB100/CETP transgenic mouse at 20 mg/kg, po after 6 weeks relative to control; type: functional; parameters: scale not given: the % may be the effect or the level left
[14] = Half life in Sprague-Dawley rat at 2.06 mg/kg, po; type: ADME, organism-based; parameters: dose 2.06 mg/kg, route oral; conditions: in vivo
In short: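 Male SD rats dosed once i.v. or p.o. (n = 8 per route), vehicle 5% ethanol, 10% HPCD, phosphate buffer pH 7.5-8.0. One animal sacrificed at each of 5, 15, 30, 60, 90, 120, 240 and 360 min; EDTA plasma analysed by high turbulence LC-MS/MS. Each data point represents one animal.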

L6 [15] = test: Effect on glucose oxidation in rat L6 cells; type: functional, cell-based
In short: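 Differentiated rat L6 cells handled as for the fatty acid oxidation assay, with tritiated palmitate replaced by 10 µCi/mL [5-3H]-D-glucose; oxidation measured as 3H-H2O released into medium after TCA stop, collected by overnight equilibration at 50 °C and scintillation counting. FCCP served as positive control.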

[16] = target: T3, Peroxisome proliferator-activated receptor alpha (Mus musculus) (UniProt P23204); test: Agonist activity at mouse PPAR alpha expressed in HEK293 cells up to 30 uM by PPAR-GAL4 transactivation assay; type: functional, cell-based
T3 sequence (whole entry): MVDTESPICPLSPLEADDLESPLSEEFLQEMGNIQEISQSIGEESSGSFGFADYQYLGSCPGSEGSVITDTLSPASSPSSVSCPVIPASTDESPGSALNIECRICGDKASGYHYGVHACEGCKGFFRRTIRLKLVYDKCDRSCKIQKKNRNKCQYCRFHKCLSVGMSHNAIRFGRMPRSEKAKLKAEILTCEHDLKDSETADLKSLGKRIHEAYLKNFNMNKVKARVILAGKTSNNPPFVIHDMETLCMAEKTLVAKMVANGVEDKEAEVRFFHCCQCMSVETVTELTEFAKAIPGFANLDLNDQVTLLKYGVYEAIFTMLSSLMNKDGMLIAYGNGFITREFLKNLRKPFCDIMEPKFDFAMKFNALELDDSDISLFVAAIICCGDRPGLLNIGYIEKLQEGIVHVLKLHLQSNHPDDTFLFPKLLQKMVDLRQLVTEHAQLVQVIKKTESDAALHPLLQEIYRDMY

[17] = target: T4, Peroxisome proliferator-activated receptor gamma (Homo sapiens, UniProt P37231); type: cell-based, HEK293
T4 sequence (P37231 whole entry): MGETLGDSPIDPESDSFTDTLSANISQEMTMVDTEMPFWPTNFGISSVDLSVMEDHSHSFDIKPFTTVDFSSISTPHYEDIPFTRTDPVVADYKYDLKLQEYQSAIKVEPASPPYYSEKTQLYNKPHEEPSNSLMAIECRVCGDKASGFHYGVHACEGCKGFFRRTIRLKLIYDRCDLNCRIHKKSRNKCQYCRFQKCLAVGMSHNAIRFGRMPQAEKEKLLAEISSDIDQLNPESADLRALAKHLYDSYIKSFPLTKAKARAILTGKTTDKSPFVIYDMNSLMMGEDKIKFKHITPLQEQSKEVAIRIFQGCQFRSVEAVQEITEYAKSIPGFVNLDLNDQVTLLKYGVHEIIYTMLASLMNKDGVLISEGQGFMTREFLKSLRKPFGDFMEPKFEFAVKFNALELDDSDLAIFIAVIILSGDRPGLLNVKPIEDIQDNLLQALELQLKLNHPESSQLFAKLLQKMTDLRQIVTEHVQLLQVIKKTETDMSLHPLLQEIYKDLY

Activity [2]: 167% | EC50 [3]: 300 nM | Cmax [12]: 508 ng/mL | half-life [14]: 59 min | Activity [16]: inactive | EC50 [17]: > 10 µM
Structure (SMILES): O=C(O)COc1ccc(SCC=C(c2ccc(Br)cc2)c2ccc(Br)cc2)cc1Cl
Activity (Mus musculus [1]): 12% | Activity (Mus musculus [4]): 19% | Activity (Mus musculus [5]): 3% | Activity (Mus musculus [6]): 14% | Activity (Mus musculus [7]): 15% | Activity (L6 [8]): 109% | Activity (Mus musculus [9]): 2% | Activity (Mus musculus [10]): 10% | Activity (Mus musculus [11]): 33% | Activity (Mus musculus [13]): 29% | Activity (L6 [15]): inactive
